From PubChem BioAssay
Shown is part of a subset that was picked to be rich in hits.
Avidin bead fluor = avidin bead compound fluorescence profile; Avidin beads, compound fluorescence 488/530 nm, flow cytometry; stronger effect = higher value; fluorescence (KMESF) at 10 µM; hit rate 0.38% among 220,000; AID 1775; in the data active = fluorescence above about 47
L major viab = inhibitors of Leishmania major promastigote growth; Leishmania major promastigotes, resazurin fluorescence viability; inhibition, % at 10 µM; hit rate 9% among 200,000;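 also: promastigotes grown with compound for 44 hours at 28 °C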
GSH bead fluor = GSH bead compound fluorescence profile. fluorescence (KMESF) at 10 µM. AID 1776. hit rate 0.25% among 190,000. GSH beads flow cytometry, compound fluorescence 488/530 nm; stronger effect = higher value; in the data active = fluorescence above about 89;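 also: glutathione beads carrying GST-tagged Bcl family fusion proteins plus one bare bead set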
PKD1 inh = inhibitors of human PKD1 kinase. Q15139. PKD1 kinase fluorescence polarization assay. inhibition, % (no concentration beside the values). hit rate 0.056% among 200,000. AID 797
ABCG2 block = human ABCG2 inhibition, ABCB1 as counter-screen. Q9UNQ0. IgMXP3 cells, JC-1 efflux, flow cytometry. inhibition, % at 6.6 µM. hit rate 0.1% among 190,000. AID 1325;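 active = inhibition above 80%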
Target sequence (Q9UNQ0 whole entry, looked up): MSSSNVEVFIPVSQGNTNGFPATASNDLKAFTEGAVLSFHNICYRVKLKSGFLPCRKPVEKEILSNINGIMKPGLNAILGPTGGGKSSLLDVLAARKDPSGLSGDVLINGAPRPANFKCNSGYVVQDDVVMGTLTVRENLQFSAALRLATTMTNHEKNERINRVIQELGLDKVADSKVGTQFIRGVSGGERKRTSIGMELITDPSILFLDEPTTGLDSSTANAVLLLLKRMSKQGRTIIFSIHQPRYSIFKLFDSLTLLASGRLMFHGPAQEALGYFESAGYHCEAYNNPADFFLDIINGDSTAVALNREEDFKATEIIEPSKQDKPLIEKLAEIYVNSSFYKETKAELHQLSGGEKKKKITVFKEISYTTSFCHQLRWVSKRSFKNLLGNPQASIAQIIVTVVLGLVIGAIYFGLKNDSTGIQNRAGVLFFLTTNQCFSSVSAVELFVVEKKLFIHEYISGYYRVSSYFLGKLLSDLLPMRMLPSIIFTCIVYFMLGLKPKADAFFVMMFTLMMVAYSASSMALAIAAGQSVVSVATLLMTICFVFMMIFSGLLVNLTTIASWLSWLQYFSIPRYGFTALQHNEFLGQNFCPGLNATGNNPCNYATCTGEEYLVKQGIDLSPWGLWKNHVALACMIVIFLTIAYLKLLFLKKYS
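Read-out basis: Efflux inhibition in percent versus controls | Test system: ABCG2 IgMXP3 and barcoded ABCB1 CCRF-Adr cell mix | Quantity: 3 million cells/mL in well | Schedule: 10 min at 25 °C | Control set: Nicardipine as high control, DMSO as low control | Reagent: JC-1 as fluorescent efflux pump substrate | Signal: Flow cytometry of retained JC-1 fluorescence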
ABCB1 block = blocks JC-1 efflux by human ABCB1 transporter. CCRF-Adr cells, flow cytometry. inhibition, % at 6.6 µM. hit rate 0.067% among 190,000; in the data active = inhibition above about 40%;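 also: higher value means more JC-1 retained so stronger ABCB1 efflux block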
A number is an active result; 0 = inactive; - = no result given. Rule as the data show it, unless noted: active = inhibition above about 50%; inactive = the rest.

SMILES | Avidin bead fluor | L major viab | GSH bead fluor | PKD1 inh | ABCG2 block | ABCB1 block
Cc1ncc(CO)c(/C=N/NC(=S)Nc2cccc(Cl)c2)c1O | 0 | 0 | 0 | 0 | 0 | 0
CC(=O)Oc1ccccc1N(C(C)=O)S(=O)(=O)c1ccc2ccccc2c1 | 0 | 0 | 0 | 0 | 0 | 0
CC(C)N(C)NC(=S)Nc1ccccc1 | 0 | 62 | 332 | 0 | 0 | 0
Cc1c(Br)c([N+](=O)[O-])nn1CC(=O)Nc1ccc(Cc2ccncc2)cc1 | 0 | 0 | 0 | 0 | 0 | 0
Cc1ccccc1NC(=O)/C=C/c1ccc([N+](=O)[O-])s1 | 0 | 81.7 | 0 | 0 | 0 | 0
COC(=O)c1ccccc1-c1ccc(C(c2c(C)[nH][nH]c2=O)c2c(C)[nH][nH]c2=O)o1 | 0 | 100 | 0 | 0 | 0 | 0
Cc1cccc(OCCCOc2cccc3cccnc23)c1C | 0 | 69 | 0 | 0 | 0 | 0
Cc1c(Br)cc(C(=O)NCCCN2CCOCC2)c(C)c1C | 0 | 61 | 0 | 0 | 0 | 0
CC1Cc2ccccc2N1C(=O)CN1CCC(n2nnc3cc(C(F)(F)F)ccc32)CC1 (stereo not given) | 0 | 95 | 0 | 0 | 0 | 0
Cc1nc2ccc(Cl)cc2c(-c2ccccc2Cl)c1CC(=O)O | 0 | 0 | 0 | 0 | 0 | 0
C=C(C)COc1ccc(-c2ncncc2Oc2ccc(OC)cc2)c(O)c1 | 0 | 65.6 | 0 | 0 | 0 | 0
O=C(/C=C/c1cccs1)Nc1cccc(NC(=O)/C=C/c2cccs2)n1 | 0 | 54.5 | 0 | 0 | 0 | 0
COc1cc(OC)cc(-c2nn[nH]n2)c1 | 0 | 0 | 0 | 0 | 0 | 0
Clc1cccc(CNCCNCc2cccc(Cl)c2)c1 | 0 | 75.4 | 0 | 0 | 0 | 0
CCc1ccc(NC(=O)c2ccccc2SC)cc1 | 0 | 0 | 0 | 0 | 0 | 0
Cc1nnc(NC(=O)c2ccc(S(=O)(=O)N3CCc4ccccc4C3)cc2)o1 | 0 | 0 | 0 | 0 | 0 | 0
O=S(=O)(c1ccc(Cl)c(Cl)c1)c1snnc1-c1ccccc1 | 0 | 100 | 0 | 0 | 0 | 0
CC1=NOC(=O)/C1=C\c1ccc(-c2cccc(Cl)c2)o1 | 0 | 97 | 0 | 0 | 0 | 0
CC(C)c1ccc(S(=O)(=O)/N=C2/C=CC(=O)c3ccccc32)cc1 | 0 | 74 | 0 | 0 | 0 | 0
CCOC(=O)Cn1nc(-c2ccccc2)c2cnc3ccc(CC)cc3c21 | - | 0 | 0 | 0 | 0 | 0
Cc1ccc(-n2c(C)cc(/C=N/NC(=O)c3ccncc3)c2C)c(C)c1 | 0 | 0 | 0 | 0 | 0 | 0
Cc1ccc(CO/N=C/c2c(O)cc(C)oc2=O)cc1 | 0 | 0 | 0 | 0 | 0 | 0
CCOC(=O)c1[nH]ncc1CN1CCCC(C(=O)c2cccc(OC(C)C)c2)C1 (stereo not given) | 0 | 0 | 0 | 0 | 0 | 0
C/C(=N\NC(=O)CN(c1ccccc1Br)S(C)(=O)=O)c1ccc2c(c1)OCCO2 | 0 | 51 | 0 | 0 | 0 | 0
Cc1cc(C(=O)O)c(CSCc2cc(C(=O)O)oc2C)o1 | 0 | 0 | 0 | 0 | 0 | 0
SMILES | Avidin bead fluor | L major viab | GSH bead fluor | PKD1 inh | ABCG2 block | ABCB1 block
O=C1CCCC2=C1C(c1ccccn1)Nc1ccc(C(=O)c3ccccc3)cc1N2 (stereo not given) | 0 | 67.0 | 0 | 0 | 0 | 0
O=C(O)c1cccc2c(/C=N/Nc3ccccn3)c[nH]c12 | 0 | - | - | - | - | -
CSCCC(NC(=O)c1ccc([N+](=O)[O-])cc1Cl)C(=O)OCC(=O)C12CC3CC(CC(C3)C1)C2 (stereo not given) | 0 | 99.4 | 0 | 0 | 0 | 0
CCN1CCN(CCOc2cccc(Cl)c2Cl)CC1 | 0 | 86 | 0 | 0 | 0 | 0
COc1ccc2c(c1)Sc1ccccc1N2 | 0 | 100 | 0 | 0 | 0 | 0
COc1ccccc1N(C)S(=O)(=O)c1ccc(C(=O)OC(C)C(=O)NCc2ccc3c(c2)OCO3)cc1 (stereo not given) | 0 | 97.6 | 0 | 0 | 0 | 0
COc1ccc(/C=C2\SC(=O)N(CCn3cnnn3)C2=O)cc1 | 0 | 0 | 0 | 0 | 0 | 0
N#CNc1nc(O)cc(=O)[nH]1 | 0 | - | - | - | - | -
CCCC(=O)Nc1nc(C)c(-c2csc(Nc3ccccc3OC)n2)s1 | 0 | 59.3 | 0 | 0 | 0 | 0
O=C(c1ccc2c3c(cccc13)CC2)C1CCCN(C(=O)c2cccnc2)C1 (stereo not given) | 0 | 0 | 0 | 0 | 0 | 0
O=C(c1ccccc1)c1c[nH]c(C(=O)NNc2ccccc2)c1 | 0 | 89.2 | 0 | 0 | 0 | 0
CCN(CC)S(=O)(=O)c1cc(NC(=O)Cn2ncc(Cl)c(Cl)c2=O)ccc1C | 0 | - | - | - | - | -
Cc1cc2nc(CCN(Cc3cccnc3)C(=S)Nc3ccc(F)cc3)[nH]c2cc1C | 0 | 0 | 0 | 0 | 0 | 0
Nc1nc(CCl)nc(N(c2ccccc2)c2ccccc2)n1 | 0 | - | - | - | - | -
COc1ccc(C(=O)CC(=O)c2ccccc2O)cc1OC | 0 | 0 | 0 | 0 | 0 | 0
COc1ccc(Nc2nc(N3CCCC3)c3ccccc3n2)cc1 | 0 | 100.4 | 0 | 0 | 0 | 0
O=C(CCNc1ccc(Cc2ccncc2)cc1)c1cccc([N+](=O)[O-])c1 | 0 | 95 | 0 | 0 | 0 | 0
Cc1ccc(NC(=O)CSc2nnc3ccccn23)cc1S(=O)(=O)N1CCOCC1 | 0 | 0 | 0 | 0 | 0 | 0
COc1ccc(/C=N/NC(=O)c2cccc(COCC(F)(F)C(F)F)c2)cc1 | 0 | 0 | 0 | 0 | 0 | 0
O=C1C2N=NN(CC(=O)N3N=C(c4ccccc4)CC3c3ccc([N+](=O)[O-])cc3)C2C(=O)N1c1ccccc1 (stereo not given) | 0 | 0 | 0 | 0 | 0 | 0
CCOC(=O)CN1C(=O)S/C(=C/c2ccc3c(c2)n(C)c(=O)n3C)C1=O | 0 | 69 | 0 | 0 | 0 | 0
c1ccc(-c2csc3ncnc(N4CCc5ccccc5C4)c23)cc1 | 0 | 89 | 0 | 0 | 0 | 0
COc1cccc(Oc2ccc(C(F)(F)F)cc2N)c1 | 0 | 0 | 0 | 0 | 0 | 0
CCN(CC)CCNCc1ccc(-c2ccc(Cl)cc2)o1 | 0 | 90.8 | 0 | 0 | 0 | 0
CCOc1ccc(S(=O)(=O)Nc2nc3ccccc3nc2Nc2ccc(N3CCOCC3)cc2)cc1 | 0 | 0 | 0 | 0 | 0 | 0
SMILES | Avidin bead fluor | L major viab | GSH bead fluor | PKD1 inh | ABCG2 block | ABCB1 block
Cc1ncc(CO)c(/C=N/NC(=O)c2cc3c(s2)CCCC3)c1O | 0 | 98 | 0 | 0 | 0 | 0
CCCC(C)C(=O)Nc1nc(C)c(-c2csc(Nc3cc(OC)ccc3OC)n2)s1 (stereo not given) | 0 | 84.3 | 0 | 0 | 0 | 0
CCCCN(CCCC)C(=S)N/N=C/c1c(C)[nH]n(-c2ccccc2)c1=O | 0 | 96 | 0 | 0 | 0 | 0
O=C(Cn1cnc2cc([N+](=O)[O-])ccc2c1=O)NCc1ccccc1 | 0 | 59.9 | 0 | 0 | 0 | 0
CCc1nnc(NC(=O)C(C)N2C(=O)C3C4C=CC(C4)C3C2=O)s1 (stereo not given) | 0 | 0 | 0 | 0 | 0 | 0
Clc1cc2cccnc2c2ccccc12 | 0 | 0 | 0 | 0 | 0 | 0
